One data set has as its target HSA (Homo sapiens, UniProt P02768). Put plainly: Albumin binding affinity by surface plasmon resonance. The settings on record: for k a / k d: SPR, BIAcoT200 system, HSA; for Kd: human, HSA (human serum albumin), surface plasmon resonance.
Data set [1] in a line: Plasma stability test in human plasma with or without HSA. It counts as in vitro ADME. Put shortly: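 Albumin-depleted human plasma was prepared with a blue-dye albumin removal kit. Test peptides at a final 1 mg L−1 were incubated at 37 °C in human plasma with or without HSA. Samples were taken at time points from 0 to 144 h and analysed by LC-MS/MS.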
Setting [2] is: human plasma without albumin (HSA-free).

Square brackets hold non-standard residues; d marks the D form. Ends that are not written are not given here. * marks the point of attachment. FITC = O=C1OC2(c3ccc(O)cc3Oc3cc(O)ccc32)c2ccc(NC(=S)*)cc21; Stearoyl = CCCCCCCCCCCCCCCCCC(=O)*; Palmitoyl = CCCCCCCCCCCCCCCC(=O)*; Myristoyl = CCCCCCCCCCCCCC(=O)*; Aib = CC(C)(N)C(=O)O; Ahx = NCCCCCC(=O)O

Sequence of HSA (P02768 25-609): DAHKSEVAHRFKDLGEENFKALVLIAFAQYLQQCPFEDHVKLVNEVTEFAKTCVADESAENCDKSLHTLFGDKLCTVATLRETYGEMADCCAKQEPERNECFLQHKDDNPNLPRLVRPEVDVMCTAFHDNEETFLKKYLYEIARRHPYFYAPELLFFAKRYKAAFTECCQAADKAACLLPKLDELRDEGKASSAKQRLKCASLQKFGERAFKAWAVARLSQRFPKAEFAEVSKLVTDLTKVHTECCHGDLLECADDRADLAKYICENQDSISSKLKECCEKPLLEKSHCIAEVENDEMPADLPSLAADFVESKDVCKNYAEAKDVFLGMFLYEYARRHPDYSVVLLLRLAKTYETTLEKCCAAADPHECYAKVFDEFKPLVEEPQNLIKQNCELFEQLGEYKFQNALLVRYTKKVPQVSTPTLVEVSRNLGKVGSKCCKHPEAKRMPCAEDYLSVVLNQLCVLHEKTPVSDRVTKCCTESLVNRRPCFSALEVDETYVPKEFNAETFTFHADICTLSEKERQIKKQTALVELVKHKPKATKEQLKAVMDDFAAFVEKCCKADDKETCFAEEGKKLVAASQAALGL

On HSA, “{FITC-Ahx}-EK(Myristoyl)YEEYEGGGGSGGGGSFNPRH[Aib]EGTFTSDVSSYLEGQAAKEFIAWLVKGRG (N-terminus assumed) [PES04]” returned a k a of 1240 M⁻¹ s⁻¹, a k d of 0.0332 s⁻¹ and a dissociation constant (Kd) of 26.7 µM.
At HSA, “{FITC-Ahx}-EK(Palmitoyl)YEEYEGGGGSGGGGSFNPRH[Aib]EGTFTSDVSSYLEGQAAKEFIAWLVKGRG (N-terminus assumed) [PES05]” came in with a k a of 8900 M⁻¹ s⁻¹, a k d of 0.0722 s⁻¹ and a dissociation constant Kd of 8.11 µM.
At HSA, “{FITC-Ahx}-EK(Stearoyl)YEEYEGGGGSGGGGSFNPRH[Aib]EGTFTSDVSSYLEGQAAKEFIAWLVKGRG (N-terminus assumed) [PES06]” had a k a of 18800 M⁻¹ s⁻¹, a k d of 0.0922 s⁻¹ and a Kd of 4.9 µM.
The substance “{FITC-Ahx}-EYEEK(Myristoyl)YEGGGGSGGGGSFNPRH[Aib]EGTFTSDVSSYLEGQAAKEFIAWLVKGRG (N-terminus assumed) [PES13]” had a half-life at 1 mg L^−1 in data set [1] (human plasma with HSA) of 68.7 h. In data set [1] (setting [2]), this substance showed a half-life at 1 mg L^−1 of 64.4 h. Further, on HSA, the k a was 11000 M⁻¹ s⁻¹, the k d turned out to be 0.00422 s⁻¹ and the Kd turned out to be 0.383 µM.
Taken in the same sequence, the figures for “{FITC-Ahx}-EYEEK(Stearoyl)YEGGGGSGGGGSFNPRH[Aib]EGTFTSDVSSYLEGQAAKEFIAWLVKGRG (N-terminus assumed) [PES15]” were 56.5 h, 48.5 h, 21800 M⁻¹ s⁻¹, 0.0112 s⁻¹ and 0.512 µM.
For “{FITC-Ahx}-EYEEYEK(Myristoyl)GGGGSGGGGSFNPRH[Aib]EGTFTSDVSSYLEGQAAKEFIAWLVKGRG (N-terminus assumed) [PES19]”, at HSA, the k a is 2500 M⁻¹ s⁻¹; the k d was 0.0222 s⁻¹; the affinity, expressed as Kd, was 8.73 µM.
Taken in the same sequence, the figures for “{FITC-Ahx}-EYEEYEK(Palmitoyl)GGGGSGGGGSFNPRH[Aib]EGTFTSDVSSYLEGQAAKEFIAWLVKGRG (N-terminus assumed) [PES20]” were 3180 M⁻¹ s⁻¹, 0.0534 s⁻¹ and 16.8 µM.
Regarding “{FITC-Ahx}-EYEEYEK(Stearoyl)GGGGSGGGGSFNPRH[Aib]EGTFTSDVSSYLEGQAAKEFIAWLVKGRG (N-terminus assumed) [PES21]”, at HSA, the k a amounted to 11400 M⁻¹ s⁻¹, the k d is 0.036 s⁻¹ and the equilibrium dissociation constant (Kd) worked out at 3.16 µM.
On HSA, “{FITC-Ahx}-EYEEYK(Myristoyl)EGGGGSGGGGSFNPRH[Aib]EGTFTSDVSSYLEGQAAKEFIAWLVKGRG (N-terminus assumed) [PES16]” displayed a k a of 11000 M⁻¹ s⁻¹, a k d of 0.0192 s⁻¹ and a Kd of 1.74 µM.
Regarding “{FITC-Ahx}-EYEEYK(Palmitoyl)EGGGGSGGGGSFNPRH[Aib]EGTFTSDVSSYLEGQAAKEFIAWLVKGRG (N-terminus assumed) [PES17]”, at HSA, the k a is 12000 M⁻¹ s⁻¹; the k d stood at 0.0627 s⁻¹; the affinity, expressed as Kd, was 5.21 µM.
At HSA, “{FITC-Ahx}-EYEEYK(Stearoyl)EGGGGSGGGGSFNPRH[Aib]EGTFTSDVSSYLEGQAAKEFIAWLVKGRG (N-terminus assumed) [PES18]” gave a k a of 11400 M⁻¹ s⁻¹, a k d of 0.036 s⁻¹ and a Kd of 3.16 µM.
At HSA, “{FITC-Ahx}-EYEK(Myristoyl)EYEGGGGSGGGGSFNPRH[Aib]EGTFTSDVSSYLEGQAAKEFIAWLVKGRG (N-terminus assumed) [PES10]” registered a k a of 12900 M⁻¹ s⁻¹, a k d of 0.0328 s⁻¹ and a Kd of 2.54 µM.
On HSA, “{FITC-Ahx}-EYEK(Palmitoyl)EYEGGGGSGGGGSFNPRH[Aib]EGTFTSDVSSYLEGQAAKEFIAWLVKGRG (N-terminus assumed) [PES11]” yielded a k a of 8380 M⁻¹ s⁻¹, a k d of 0.0782 s⁻¹ and a Kd of 9.33 µM.
In the case of “{FITC-Ahx}-EYEK(Stearoyl)EYEGGGGSGGGGSFNPRH[Aib]EGTFTSDVSSYLEGQAAKEFIAWLVKGRG (N-terminus assumed) [PES12]”, at HSA, the k a was determined as 21700 M⁻¹ s⁻¹, the k d came out at 0.0531 s⁻¹ and binding was characterised by a dissociation constant (Kd) of 2.45 µM.
“{FITC-Ahx}-EYK(Myristoyl)EEYEGGGGSGGGGSFNPRH[Aib]EGTFTSDVSSYLEGQAAKEFIAWLVKGRG (N-terminus assumed) [PES07]”: on HSA, the k a turned out to be 8240 M⁻¹ s⁻¹, the k d worked out at 0.0632 s⁻¹ and binding was put at a Kd of 7.61 µM.
As to “{FITC-Ahx}-EYK(Palmitoyl)EEYEGGGGSGGGGSFNPRH[Aib]EGTFTSDVSSYLEGQAAKEFIAWLVKGRG (N-terminus assumed) [PES08]”, on HSA, the k a was 26700 M⁻¹ s⁻¹, the k d came to 0.0942 s⁻¹ and the dissociation constant (Kd) turned out to be 3.53 µM.
For the substance “{FITC-Ahx}-EYK(Stearoyl)EEYEGGGGSGGGGSFNPRH[Aib]EGTFTSDVSSYLEGQAAKEFIAWLVKGRG (N-terminus assumed) [PES09]”, on HSA, the k a turned out to be 12100 M⁻¹ s⁻¹, the k d worked out at 0.0531 s⁻¹ and the equilibrium dissociation constant (Kd) is 4.32 µM.
Turning to “{FITC-Ahx}-K(Myristoyl)EYEEYEGGGGSGGGGSFNPRH[Aib]EGTFTSDVSSYLEGQAAKEFIAWLVKGRG (N-terminus assumed) [PES01]”, on HSA, the k a turned out to be 6900 M⁻¹ s⁻¹, the k d is 0.0182 s⁻¹ and the dissociation constant (Kd) turned out to be 2.66 µM.
As for “{FITC-Ahx}-K(Stearoyl)EYEEYEGGGGSGGGGSFNPRH[Aib]EGTFTSDVSSYLEGQAAKEFIAWLVKGRG (N-terminus assumed) [PES03]”, on HSA, the k a was found to be 12800 M⁻¹ s⁻¹, the k d came out at 0.0322 s⁻¹ and the dissociation constant Kd is 2.51 µM.

The record behind these values is PMC9049141 (RSC Advances, 2020).
